Results reported in ChEMBL document CHEMBL5653631, “A Potent and Selective ULK1 Inhibitor Suppresses Autophagy and Sensitizes Cancer Cells to Nutrient Stress” (iScience, 2018).
One block for each compound: values may come before it.

Assays:
[1] = target: T1, Serine/threonine-protein kinase TAO1 (Homo sapiens) (UniProt Q7L7X3); test: Inhibition of human recombinant TAO1 at 500 nM in presence of ATP by radiometric assay relative to control
T1 sequence (whole entry): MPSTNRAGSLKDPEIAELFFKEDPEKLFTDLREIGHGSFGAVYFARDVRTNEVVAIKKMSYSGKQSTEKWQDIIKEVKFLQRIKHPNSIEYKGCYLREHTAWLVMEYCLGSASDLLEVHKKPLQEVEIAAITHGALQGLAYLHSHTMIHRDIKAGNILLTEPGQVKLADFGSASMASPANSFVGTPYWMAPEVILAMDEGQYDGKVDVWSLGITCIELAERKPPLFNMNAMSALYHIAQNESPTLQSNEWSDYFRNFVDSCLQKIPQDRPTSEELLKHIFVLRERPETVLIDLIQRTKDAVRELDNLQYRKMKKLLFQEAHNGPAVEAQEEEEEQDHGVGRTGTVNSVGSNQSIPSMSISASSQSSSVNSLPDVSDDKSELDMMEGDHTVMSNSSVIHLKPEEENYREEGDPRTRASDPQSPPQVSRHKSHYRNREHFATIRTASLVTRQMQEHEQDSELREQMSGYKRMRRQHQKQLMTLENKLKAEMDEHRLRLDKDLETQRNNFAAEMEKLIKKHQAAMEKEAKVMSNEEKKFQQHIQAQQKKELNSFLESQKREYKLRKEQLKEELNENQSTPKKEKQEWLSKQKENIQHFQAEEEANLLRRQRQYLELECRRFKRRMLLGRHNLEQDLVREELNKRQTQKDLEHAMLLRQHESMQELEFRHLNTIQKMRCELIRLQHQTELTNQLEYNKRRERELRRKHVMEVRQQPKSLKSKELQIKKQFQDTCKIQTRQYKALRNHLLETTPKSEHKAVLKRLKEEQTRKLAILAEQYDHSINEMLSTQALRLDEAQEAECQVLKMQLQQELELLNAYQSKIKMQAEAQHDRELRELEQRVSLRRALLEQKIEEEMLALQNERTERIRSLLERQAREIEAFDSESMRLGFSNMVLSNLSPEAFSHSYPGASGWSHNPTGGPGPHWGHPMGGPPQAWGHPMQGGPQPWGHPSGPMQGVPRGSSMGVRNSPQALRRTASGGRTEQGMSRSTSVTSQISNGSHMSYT

[2] = target: Macrophage colony-stimulating factor 1 receptor (Homo sapiens) (UniProt P07333); test: Inhibition of human recombinant FMS at 500 nM in presence of ATP by radiometric assay relative to control
[3] = target: T2, Testis-specific serine/threonine-protein kinase 3 (Homo sapiens) (UniProt Q96PN8); test: Inhibition of human recombinant TSSK3 at 500 nM related to control ULK1
T2 sequence (whole entry): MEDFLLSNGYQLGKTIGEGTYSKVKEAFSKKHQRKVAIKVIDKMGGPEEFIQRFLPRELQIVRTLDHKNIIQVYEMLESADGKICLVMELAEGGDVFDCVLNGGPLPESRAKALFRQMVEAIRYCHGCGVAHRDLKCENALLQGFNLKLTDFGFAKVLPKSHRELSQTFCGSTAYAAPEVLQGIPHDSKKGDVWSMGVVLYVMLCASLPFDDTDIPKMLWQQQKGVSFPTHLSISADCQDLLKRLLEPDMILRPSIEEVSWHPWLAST

[4] = target: T3, Activin receptor type-1 (Homo sapiens) (UniProt Q04771); test: Inhibition of human recombinant ALK2 at 15 nM related to control ULK1
T3 sequence (whole entry): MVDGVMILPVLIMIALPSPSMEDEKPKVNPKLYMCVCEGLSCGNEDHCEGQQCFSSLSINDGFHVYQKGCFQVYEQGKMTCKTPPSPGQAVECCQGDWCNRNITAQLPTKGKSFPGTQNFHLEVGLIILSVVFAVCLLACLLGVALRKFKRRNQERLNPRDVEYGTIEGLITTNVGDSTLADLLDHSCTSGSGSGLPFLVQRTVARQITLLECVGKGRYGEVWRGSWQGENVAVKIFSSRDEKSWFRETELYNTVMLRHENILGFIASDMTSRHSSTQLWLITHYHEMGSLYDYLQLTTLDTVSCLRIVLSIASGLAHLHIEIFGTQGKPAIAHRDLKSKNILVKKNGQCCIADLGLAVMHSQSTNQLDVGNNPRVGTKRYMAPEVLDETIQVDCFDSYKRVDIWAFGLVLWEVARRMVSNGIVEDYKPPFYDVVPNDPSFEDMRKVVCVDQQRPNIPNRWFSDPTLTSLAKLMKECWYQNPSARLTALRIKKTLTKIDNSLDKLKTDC
Outline: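 Panel of 327 recombinant human kinases, each assayed in vitro by radiometric activity assay in duplicate at a single inhibitor concentration per compound, chosen with reference to its ULK1 inhibition. Activity remaining was expressed as percent of vehicle control, and percent inhibition was calculated as 100 minus percent activity remaining.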

[5] = target: T4, Ephrin type-A receptor 3 (Homo sapiens) (UniProt P29320); test: Inhibition of human recombinant EphA3 at 40 nM related to control ULK1
T4 sequence (whole entry): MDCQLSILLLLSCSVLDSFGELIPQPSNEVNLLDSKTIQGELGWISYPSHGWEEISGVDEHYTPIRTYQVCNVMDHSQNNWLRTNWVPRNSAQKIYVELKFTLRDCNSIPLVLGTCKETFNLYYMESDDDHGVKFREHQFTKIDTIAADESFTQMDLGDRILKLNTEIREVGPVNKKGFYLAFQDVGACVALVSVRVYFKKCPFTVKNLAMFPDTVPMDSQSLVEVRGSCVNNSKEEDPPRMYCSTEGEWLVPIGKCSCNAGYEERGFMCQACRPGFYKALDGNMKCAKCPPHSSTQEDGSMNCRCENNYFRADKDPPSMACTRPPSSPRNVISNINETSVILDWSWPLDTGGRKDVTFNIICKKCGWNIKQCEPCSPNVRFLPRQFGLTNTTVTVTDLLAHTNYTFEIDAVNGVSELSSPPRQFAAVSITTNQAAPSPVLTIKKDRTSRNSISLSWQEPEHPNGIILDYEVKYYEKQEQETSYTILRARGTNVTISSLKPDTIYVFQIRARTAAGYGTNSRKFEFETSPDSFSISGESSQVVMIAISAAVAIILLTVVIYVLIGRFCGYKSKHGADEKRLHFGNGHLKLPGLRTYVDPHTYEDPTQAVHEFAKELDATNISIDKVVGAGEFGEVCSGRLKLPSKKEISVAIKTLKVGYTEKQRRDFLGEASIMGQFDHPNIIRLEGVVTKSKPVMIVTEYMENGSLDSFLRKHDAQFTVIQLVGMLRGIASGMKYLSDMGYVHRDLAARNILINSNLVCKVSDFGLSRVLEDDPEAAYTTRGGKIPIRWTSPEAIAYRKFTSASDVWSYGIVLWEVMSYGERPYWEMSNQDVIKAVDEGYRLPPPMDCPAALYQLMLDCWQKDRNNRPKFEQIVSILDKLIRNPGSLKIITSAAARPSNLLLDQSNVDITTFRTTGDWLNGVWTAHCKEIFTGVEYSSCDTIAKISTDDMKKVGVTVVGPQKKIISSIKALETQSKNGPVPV

Macrophage colony-stimulating factor 1 receptor (Homo sapiens), sequence (P07333 whole entry): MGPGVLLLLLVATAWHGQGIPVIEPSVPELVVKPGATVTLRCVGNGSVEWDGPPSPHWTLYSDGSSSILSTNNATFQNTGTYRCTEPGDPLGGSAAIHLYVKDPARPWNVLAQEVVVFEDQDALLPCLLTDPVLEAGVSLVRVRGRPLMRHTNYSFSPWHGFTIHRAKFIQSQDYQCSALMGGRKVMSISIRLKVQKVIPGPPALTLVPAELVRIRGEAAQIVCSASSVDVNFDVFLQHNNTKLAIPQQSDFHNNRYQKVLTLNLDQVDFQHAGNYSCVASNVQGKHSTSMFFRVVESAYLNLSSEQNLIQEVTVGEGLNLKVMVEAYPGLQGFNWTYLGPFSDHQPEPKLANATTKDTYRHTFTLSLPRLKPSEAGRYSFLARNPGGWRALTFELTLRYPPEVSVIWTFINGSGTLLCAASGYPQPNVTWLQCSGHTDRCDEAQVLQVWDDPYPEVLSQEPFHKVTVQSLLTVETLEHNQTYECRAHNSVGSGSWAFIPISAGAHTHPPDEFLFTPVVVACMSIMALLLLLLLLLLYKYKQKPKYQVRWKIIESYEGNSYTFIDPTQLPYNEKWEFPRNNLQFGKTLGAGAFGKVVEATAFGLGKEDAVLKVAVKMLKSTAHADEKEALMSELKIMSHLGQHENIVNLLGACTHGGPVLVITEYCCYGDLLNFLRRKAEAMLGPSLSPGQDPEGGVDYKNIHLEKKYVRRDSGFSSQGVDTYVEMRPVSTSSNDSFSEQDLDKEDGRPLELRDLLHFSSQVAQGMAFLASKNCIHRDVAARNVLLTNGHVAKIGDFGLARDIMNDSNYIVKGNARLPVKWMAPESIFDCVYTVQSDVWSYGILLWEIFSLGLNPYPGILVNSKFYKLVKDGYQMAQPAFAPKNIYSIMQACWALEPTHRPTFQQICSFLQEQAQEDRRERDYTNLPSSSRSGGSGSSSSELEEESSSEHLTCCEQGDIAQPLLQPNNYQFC

inhibition [1]: 6%
inhibition [2]: 19%
fold change (FC) [3]: 0
Structure (SMILES): CNC(=O)c1ccccc1Oc1nc(Nc2cc(OC)c(OC)c(OC)c2)ncc1Br

fold change (FC) [4]: 0.3
Structure (SMILES): CC(C)[C@H](NC(=O)c1cc(-c2cnn3cc(-c4ccc(OCCN5CCCCC5)cc4)cnc23)cs1)C(F)(F)F

fold change (FC) [5]: 0.21
Structure (SMILES): O=C(N[C@@H](C1CC1)C(F)(F)F)c1cc(-c2cnn3cc(-c4ccc(F)cc4)cnc23)cs1
